Source: ChEMBL document CHEMBL1629440, “Synthesis and pharmacological properties of novel hydrophilic 5-HT4 receptor antagonists” (Bioorg Med Chem, 2010)

Tests used:
[1] = target: T1, 5-hydroxytryptamine receptor 4 (Homo sapiens, UniProt Q13639); test: Displacement of [3H]GR113808 from human 5HT4 receptor expressed in HEK293 cells by liquid scintillation counting; format: cell-based
Outline: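 Membranes from HEK293 line stably expressing human 5-HT4(b) at high level (5000 fmol/mg). Incubated with 0.3 nM [3H]GR113808 and 21 competitor concentrations in Tris-HCl pH 7.5, EDTA, EGTA, 2 mM MgCl2, ascorbate, 0.1% BSA, 100 µM GTP, room temperature 1 h. Filtered onto PEI-soaked filters, washed, scintillation counted. Ki derived from IC50 via Ki = IC50/(1+L/Kd).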

[2] = target: T1, 5-hydroxytryptamine receptor 4; test: Antagonistic activity at human 5HT4 receptor expressed in HEK293 cells assessed as inhibition of 5-HT stimulated ADCY activity after 20 mins; format: functional, cell-based
Outline: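 Membranes from HEK293 cells stably expressing human 5-HT4(b) at low level (400 fmol/mg). Adenylyl cyclase activity was stimulated by 1 µM 5-HT with 21 antagonist concentrations, 0.1 mM [α-32P]ATP, 4 mM MgCl2, 1 mM IBMX, GTP and ATP-regenerating system, 32 °C, 20 min. [32P]cAMP was isolated on Dowex/alumina columns. IC50 was fitted by non-linear regression and Kb calculated using 5-HT EC50.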

[3] = Lipophilicity, log D of the compound in octanol buffer at pH 7.4; format: physicochemical
Outline: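 Distribution between octanol and aqueous buffer at pH 7.4. Both phases were diluted and ligand concentration in each measured by HPLC. Not determined where micelles formed.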

[4] = Half life in bovine plasma by HPLC; format: ADME, Bos taurus; conditions: cattle
Outline: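 Ester incubated at 40 µM initial concentration in bovine plasma at 37 °C for up to 10 h. Aliquots were removed at intervals and H3PO4 added to release protein-bound drug. Parent ester and free-acid degradation product were quantified by HPLC, and half-life was calculated.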

T1 sequence (Q13639 whole entry): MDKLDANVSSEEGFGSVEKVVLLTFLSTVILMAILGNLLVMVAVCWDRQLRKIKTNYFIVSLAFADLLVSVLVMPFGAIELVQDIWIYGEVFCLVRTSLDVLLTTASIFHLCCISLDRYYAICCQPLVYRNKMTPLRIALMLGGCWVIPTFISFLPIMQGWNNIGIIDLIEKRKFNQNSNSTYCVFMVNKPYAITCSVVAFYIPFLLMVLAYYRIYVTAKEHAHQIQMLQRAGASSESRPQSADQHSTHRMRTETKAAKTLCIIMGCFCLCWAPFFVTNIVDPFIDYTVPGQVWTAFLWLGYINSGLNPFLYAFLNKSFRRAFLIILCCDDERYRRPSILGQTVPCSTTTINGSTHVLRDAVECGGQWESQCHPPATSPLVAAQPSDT

| Structure (SMILES) | Ki [1] | pKb [2] | logD [3] | half-life [4] |
| --- | --- | --- | --- | --- |
| O=C(CCCCCN1CCC(CNC(=O)c2c3n(c4ccccc24)CCCO3)CC1)OCc1ccccc1 | 0.141 nM | 10.2 |  |  |
| O=C(O)CCN1CCC(CNC(=O)c2c3n(c4ccccc24)CCCO3)CC1 | 1.12 nM | 8.08 | -1.3 |  |
| O=C(CCCN1CCC(CNC(=O)c2c3n(c4ccccc24)CCCO3)CC1)OCc1ccccc1 | 0.0427 nM | 9.85 |  | 20 min |
| O=C(O)CN1CCC(CNC(=O)c2c3n(c4ccccc24)CCCO3)CC1 | 2.82 nM | 7.91 | -1.1 |  |
| COC(=O)CCCCCCCCCCCN1CCC(CNC(=O)c2c3n(c4ccccc24)CCCO3)CC1 | 0.339 nM | 9.89 |  |  |
| O=C(O)c1ccc(CN2CCC(CNC(=O)c3c4n(c5ccccc35)CCCO4)CC2)cc1 | 5.01 nM | 7.25 |  |  |
| CC(C)(C)C(=O)OCOC(=O)c1ccc(CN2CCC(CNC(=O)c3c4n(c5ccccc35)CCCO4)CC2)cc1 | 0.339 nM | 9.07 | 2.3 |  |
| CCCCN1CCC(CNC(=O)c2c3n(c4ccccc24)CCCO3)CC1 [PIBOSEROD] | 0.0525 nM | 9.26 | 2.2 |  |
| CC(C)(C)OC(=O)CCCN1CCC(CNC(=O)c2c3n(c4ccccc24)CCCO3)CC1 | 0.234 nM | 9.47 |  |  |
| CC(C)(C)C(=O)OCOC(=O)CCCCCN1CCC(CNC(=O)c2c3n(c4ccccc24)CCCO3)CC1 | 0.0646 nM | 9.83 |  |  |
| CC(C)(C)OC(=O)CN1CCC(CNC(=O)c2c3n(c4ccccc24)CCCO3)CC1 | 0.759 nM | 9.01 |  |  |
| CC(C)(C)OC(=O)CCCCCN1CCC(CNC(=O)c2c3n(c4ccccc24)CCCO3)CC1 | 0.0537 nM | 9.89 |  |  |
